Tests used:
[1] = target: T1, Tyrosine-protein kinase BTK (Homo sapiens, UniProt Q06187); experiment: Inhibition of human full-length BTK expressed in Sf9 cells using FAM-Srctide peptide as substrate after 60 mins by TR-FRET Assay
[2] = target: T2, Tyrosine-protein kinase Lyn (Homo sapiens, UniProt P07948); experiment: Inhibition of LYN-A expressed in Sf9 cells after 60 mins by TR-FRET Assay
[3] = Inhibition of anti-IgM-stimulated human B cell proliferation assessed as [3H]thymidine incorporation preincubated for 30 mins measured after 3 days; type: functional, cell-based
[4] = target: T3, Aryl hydrocarbon receptor (Mus musculus, UniProt P30561); experiment: Agonist activity at Ah receptor in genetically engineered mouse cells expressing firefly luciferase gene by CALUX transactivational assay; type: functional
T3 sequence (P30561 whole entry): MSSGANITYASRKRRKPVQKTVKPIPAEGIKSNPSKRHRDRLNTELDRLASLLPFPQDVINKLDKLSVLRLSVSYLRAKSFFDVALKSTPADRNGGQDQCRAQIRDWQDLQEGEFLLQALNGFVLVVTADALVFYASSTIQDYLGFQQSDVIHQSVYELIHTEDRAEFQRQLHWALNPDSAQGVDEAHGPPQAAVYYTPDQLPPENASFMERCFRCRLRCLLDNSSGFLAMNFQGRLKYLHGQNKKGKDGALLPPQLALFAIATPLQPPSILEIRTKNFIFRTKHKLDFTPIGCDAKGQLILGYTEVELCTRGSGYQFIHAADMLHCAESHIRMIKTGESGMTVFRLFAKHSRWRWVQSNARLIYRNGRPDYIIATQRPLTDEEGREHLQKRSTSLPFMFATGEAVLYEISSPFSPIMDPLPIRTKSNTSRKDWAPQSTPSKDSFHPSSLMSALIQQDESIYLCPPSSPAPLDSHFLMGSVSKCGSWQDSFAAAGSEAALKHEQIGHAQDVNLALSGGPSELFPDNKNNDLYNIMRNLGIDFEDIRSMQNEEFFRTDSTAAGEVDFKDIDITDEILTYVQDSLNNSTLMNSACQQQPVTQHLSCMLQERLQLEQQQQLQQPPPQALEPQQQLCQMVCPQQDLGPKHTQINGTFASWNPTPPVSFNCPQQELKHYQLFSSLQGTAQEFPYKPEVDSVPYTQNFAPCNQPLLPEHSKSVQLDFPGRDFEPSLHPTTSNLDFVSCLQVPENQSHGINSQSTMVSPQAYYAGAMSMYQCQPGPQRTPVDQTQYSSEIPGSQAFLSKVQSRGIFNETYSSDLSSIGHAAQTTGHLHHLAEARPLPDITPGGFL

[5] = target: T4, Proto-oncogene tyrosine-protein kinase Src (Homo sapiens, UniProt P12931); experiment: Inhibition cSRC expressed in Sf9 cells after 60 mins by TR-FRET Assay
[6] = target: T1, Tyrosine-protein kinase BTK; experiment: Inhibition of human full-length BTK expressed in Sf9 cells using FAM-Srctide peptide as substrate preincubated for 60 mins measured after 60 mins by TR-FRET Assay
How it was run: (§1)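 The compound was pre-incubated with the kinase before the enzymatic reaction was started. IC50 values are averages of two or more determinations.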

[7] = target: T2, Tyrosine-protein kinase Lyn; experiment: Inhibition of LYN-A expressed in Sf9 cells preincubated for 60 mins measured after 60 mins by TR-FRET Assay; how it was run: as §1
[8] = target: Tyrosine-protein kinase Lck (Homo sapiens, UniProt P06239); experiment: Inhibition of C-terminal His6-tagged human full-length LCK expressed in Sf9 cells preincubated for 60 mins measured after 60 mins by TR-FRET Assay
[9] = target: T4, Proto-oncogene tyrosine-protein kinase Src; experiment: Inhibition cSRC expressed in Sf9 cells preincubated for 60 mins measured after 60 mins by TR-FRET Assay
[10] = target: T5, Epidermal growth factor receptor (Homo sapiens, UniProt P00533); experiment: Inhibition of EGFR preincubated for 60 mins measured after 60 mins by TR-FRET Assay
[11] = target: T5, Epidermal growth factor receptor; experiment: Inhibition of EGFR after 60 mins by TR-FRET Assay
[12] = AUC (0 to infinity) in mouse at 2 mg/kg, iv; type: ADME, organism-based; parameters: time infinity, dose 2 mg/kg, route intravenous; settings: plasma
[13] = AUC (0 to infinity) in mouse at 10 mg/kg, po; type: ADME, organism-based; parameters: time infinity, dose 10 mg/kg, route oral; settings: plasma
[14] = Half life in mouse at 2 mg/kg, iv; type: ADME, organism-based; parameters: dose 2 mg/kg, route intravenous; settings: in vivo
[15] = Half life in mouse at 10 mg/kg, po; type: ADME, organism-based; parameters: dose 10 mg/kg, route oral; settings: in vivo
[16] = Clearance in mouse at 2 mg/kg, iv; type: ADME, organism-based; parameters: dose 2 mg/kg, route intravenous; settings: in vivo
[17] = Volume of distribution at steady state in mouse at 2 mg/kg, iv; type: ADME, organism-based; parameters: dose 2 mg/kg, route intravenous; settings: in vivo, read-out: Vdss
How it was run: (§2)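 Mouse pharmacokinetics from single dosing at 2 mg/kg iv and 10 mg/kg po. The study derived AUC, T1/2, clearance, Vss, Tmax, Cmax and oral bioavailability (%F) from the paired iv and po arms.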

[18] = Tmax in mouse at 10 mg/kg, po; type: ADME, organism-based; parameters: dose 10 mg/kg, route oral; settings: in vivo; how it was run: as §2
[19] = Cmax in mouse at 10 mg/kg, po; type: ADME, organism-based; parameters: dose 10 mg/kg, route oral; settings: in vivo
[20] = Oral bioavailability in mouse at 10 mg/kg; type: ADME, organism-based; settings: in vivo; how it was run: as §2
[21] = Homo sapiens, B-cell, read-out: IC50

T2 sequence (P07948 whole entry): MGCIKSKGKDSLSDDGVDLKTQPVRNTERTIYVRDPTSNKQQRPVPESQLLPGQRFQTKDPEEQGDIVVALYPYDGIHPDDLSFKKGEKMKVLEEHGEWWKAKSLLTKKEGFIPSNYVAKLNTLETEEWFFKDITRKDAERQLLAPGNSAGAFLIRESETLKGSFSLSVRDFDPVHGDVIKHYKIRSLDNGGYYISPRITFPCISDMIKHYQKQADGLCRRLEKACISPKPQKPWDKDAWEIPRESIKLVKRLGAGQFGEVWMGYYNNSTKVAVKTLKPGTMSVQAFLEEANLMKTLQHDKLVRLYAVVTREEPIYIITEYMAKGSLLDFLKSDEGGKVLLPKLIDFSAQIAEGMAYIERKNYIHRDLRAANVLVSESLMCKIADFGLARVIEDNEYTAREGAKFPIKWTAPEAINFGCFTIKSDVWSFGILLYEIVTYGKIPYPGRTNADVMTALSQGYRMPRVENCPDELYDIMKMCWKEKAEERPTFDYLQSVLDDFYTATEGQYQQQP
T1 sequence (Q06187 whole entry): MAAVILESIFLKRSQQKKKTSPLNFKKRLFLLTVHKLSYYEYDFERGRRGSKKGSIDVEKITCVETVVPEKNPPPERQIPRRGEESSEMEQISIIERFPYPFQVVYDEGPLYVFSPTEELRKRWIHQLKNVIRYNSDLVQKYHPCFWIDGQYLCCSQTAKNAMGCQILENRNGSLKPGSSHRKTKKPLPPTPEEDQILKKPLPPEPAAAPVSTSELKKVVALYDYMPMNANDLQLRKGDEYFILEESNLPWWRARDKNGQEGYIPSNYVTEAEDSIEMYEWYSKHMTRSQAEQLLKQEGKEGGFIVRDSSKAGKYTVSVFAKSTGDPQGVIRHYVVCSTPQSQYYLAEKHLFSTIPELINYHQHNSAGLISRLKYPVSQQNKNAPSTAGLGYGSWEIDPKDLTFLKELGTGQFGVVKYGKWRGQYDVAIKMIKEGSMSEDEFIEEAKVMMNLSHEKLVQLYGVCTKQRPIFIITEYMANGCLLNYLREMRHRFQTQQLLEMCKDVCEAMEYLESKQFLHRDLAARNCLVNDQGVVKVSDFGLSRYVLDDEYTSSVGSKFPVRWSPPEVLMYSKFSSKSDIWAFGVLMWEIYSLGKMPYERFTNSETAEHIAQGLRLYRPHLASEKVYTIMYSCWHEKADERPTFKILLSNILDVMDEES
T4 sequence (P12931 2-536 limits assumed): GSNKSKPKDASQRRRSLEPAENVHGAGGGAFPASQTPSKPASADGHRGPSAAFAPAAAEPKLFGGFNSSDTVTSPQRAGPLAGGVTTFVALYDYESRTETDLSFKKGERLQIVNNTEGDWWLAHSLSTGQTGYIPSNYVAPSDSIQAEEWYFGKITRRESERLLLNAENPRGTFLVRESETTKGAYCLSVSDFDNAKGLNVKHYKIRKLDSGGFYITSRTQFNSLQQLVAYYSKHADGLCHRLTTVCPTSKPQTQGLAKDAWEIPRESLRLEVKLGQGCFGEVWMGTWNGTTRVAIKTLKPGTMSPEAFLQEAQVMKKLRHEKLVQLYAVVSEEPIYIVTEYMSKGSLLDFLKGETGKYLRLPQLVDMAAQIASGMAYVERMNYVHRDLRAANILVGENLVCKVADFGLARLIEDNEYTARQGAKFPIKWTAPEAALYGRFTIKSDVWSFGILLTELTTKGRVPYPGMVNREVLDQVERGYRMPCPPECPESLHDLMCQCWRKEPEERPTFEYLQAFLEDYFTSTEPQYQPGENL
T5 sequence (P00533 whole entry): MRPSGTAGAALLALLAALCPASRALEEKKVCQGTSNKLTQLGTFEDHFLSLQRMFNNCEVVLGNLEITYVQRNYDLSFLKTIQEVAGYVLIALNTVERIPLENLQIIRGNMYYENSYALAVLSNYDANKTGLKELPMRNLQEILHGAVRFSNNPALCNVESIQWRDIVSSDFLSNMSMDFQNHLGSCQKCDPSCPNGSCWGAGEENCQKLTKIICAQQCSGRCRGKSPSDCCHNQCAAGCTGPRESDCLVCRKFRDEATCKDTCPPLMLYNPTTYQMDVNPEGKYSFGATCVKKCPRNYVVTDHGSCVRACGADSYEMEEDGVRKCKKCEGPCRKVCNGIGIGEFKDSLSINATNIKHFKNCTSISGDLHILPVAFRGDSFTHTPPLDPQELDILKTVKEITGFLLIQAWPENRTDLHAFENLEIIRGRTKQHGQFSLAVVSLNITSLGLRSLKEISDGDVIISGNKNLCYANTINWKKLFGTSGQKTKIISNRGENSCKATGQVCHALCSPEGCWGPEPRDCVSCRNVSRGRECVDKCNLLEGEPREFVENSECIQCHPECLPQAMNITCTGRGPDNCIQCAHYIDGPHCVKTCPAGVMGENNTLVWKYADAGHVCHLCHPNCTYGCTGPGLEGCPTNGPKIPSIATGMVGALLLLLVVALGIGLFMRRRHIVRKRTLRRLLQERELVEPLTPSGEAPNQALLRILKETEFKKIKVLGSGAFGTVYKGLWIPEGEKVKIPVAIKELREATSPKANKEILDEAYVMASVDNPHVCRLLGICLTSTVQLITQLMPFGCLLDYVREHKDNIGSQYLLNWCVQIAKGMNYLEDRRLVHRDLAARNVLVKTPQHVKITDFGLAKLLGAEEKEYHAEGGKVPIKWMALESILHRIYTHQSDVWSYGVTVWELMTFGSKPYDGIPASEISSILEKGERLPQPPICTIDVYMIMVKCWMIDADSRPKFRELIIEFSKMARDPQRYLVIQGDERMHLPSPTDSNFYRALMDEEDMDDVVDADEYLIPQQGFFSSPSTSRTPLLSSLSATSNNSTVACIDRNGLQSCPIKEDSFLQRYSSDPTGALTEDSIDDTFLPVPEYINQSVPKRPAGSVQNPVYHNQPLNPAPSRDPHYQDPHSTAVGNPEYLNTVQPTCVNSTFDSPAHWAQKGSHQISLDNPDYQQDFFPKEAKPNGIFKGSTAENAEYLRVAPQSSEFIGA
Tyrosine-protein kinase Lck, sequence (P06239 whole entry): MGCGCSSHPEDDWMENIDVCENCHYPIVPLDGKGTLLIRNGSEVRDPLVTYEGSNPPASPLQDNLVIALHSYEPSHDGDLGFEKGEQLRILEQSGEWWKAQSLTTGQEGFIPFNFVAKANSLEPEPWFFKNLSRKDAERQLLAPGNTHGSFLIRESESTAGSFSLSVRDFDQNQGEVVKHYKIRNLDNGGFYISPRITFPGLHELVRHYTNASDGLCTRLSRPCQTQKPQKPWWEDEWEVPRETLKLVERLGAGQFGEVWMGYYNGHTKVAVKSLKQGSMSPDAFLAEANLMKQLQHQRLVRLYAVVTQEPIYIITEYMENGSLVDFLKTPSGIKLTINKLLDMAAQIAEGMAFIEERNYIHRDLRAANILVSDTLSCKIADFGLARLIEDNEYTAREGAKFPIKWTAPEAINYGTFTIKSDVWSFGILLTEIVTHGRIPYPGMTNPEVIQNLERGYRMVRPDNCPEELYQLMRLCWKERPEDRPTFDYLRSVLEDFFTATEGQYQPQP

| Structure (SMILES) | IC50 [1] | IC50 [2] | IC50 [3, 21] | other results |
| --- | --- | --- | --- | --- |
| Cc1ccccc1Oc1nc2cc(F)c(N(C)C(=O)/C=C/CN(C)C)cc2n2cncc12 | 5.51 nM | 6020 nM | 17.4 nM | – |
| Cc1cccc(O)c1Nc1nc2ccc(N(C)C(=O)/C=C/CN(C)C)cc2n2cncc12 | 10.4 nM | 167 nM | 44.9 nM | – |
| CNc1cc2c(cc1F)nc(Oc1ccccc1C)c1cncn12 | 670 nM | 130 nM | – | – |
| Cc1cc(O)ccc1Nc1nc2ccc(N(C)C(=O)/C=C/CN(C)C)cc2n2cncc12 | 12.2 nM | 350 nM | 1.02 nM | – |
| Cc1ccccc1Sc1nc2ccc(N(C)C(=O)/C=C/CN(C)C)cc2n2cncc12 | 283 nM | 19600 nM | 651 nM | – |
| Cc1cc(F)ccc1Nc1nc2cc(F)c(N(C)C(=O)/C=C/CN(C)C)cc2n2cncc12 | 5.35 nM | 3450 nM | 8.08 nM | – |
| Cc1cc(F)ccc1Oc1nc2cc(F)c(N(C)C(=O)/C=C/CN(C)C)cc2n2cncc12 | 9.53 nM | 10400 nM | 32.3 nM | – |
| Cc1ccc(Cl)cc1Nc1nc2ccc(N(C)C(=O)/C=C/CN(C)C)cc2n2cncc12 | 13.2 nM | 1670 nM | 53.7 nM | – |
| Cc1cc(F)ccc1Nc1nc2cc(Cl)c(N(C)C(=O)/C=C/CN(C)C)cc2n2cncc12 | 9.53 nM | 1590 nM | 2.41 nM | – |
| Cc1cc(F)ccc1Oc1nc2ccc(N(C)C(=O)/C=C/CN(C)C)cc2n2cncc12 | 6.58 nM | 3730 nM | 228 nM | EC50 [4]: > 10000 nM |
| Cc1ccc(F)cc1Nc1nc2cc(F)c(N(C)C(=O)/C=C/CN(C)C)cc2n2cncc12 | 6.76 nM | 3080 nM | 23.5 nM | – |
| Cc1c(Cl)cccc1Nc1nc2ccc(N(C)C(=O)/C=C/CN(C)C)cc2n2cncc12 | 60.6 nM | 2320 nM | – | IC50 ([3]; b cell): Not Active |
| Cc1cccc(Cl)c1Nc1nc2ccc(N(C)C(=O)/C=C/CN(C)C)cc2n2cncc12 | 10.3 nM | 44.4 nM | – | IC50 ([3]; b cell): Not Active |
| CNc1cc2c(cc1F)nc(Nc1ccccc1C)c1cncn12 | 40 nM | 19 nM | – | – |
| Cc1ccc(F)cc1Oc1nc2cc(F)c(N(C)C(=O)/C=C/CN(C)C)cc2n2cncc12 | 13 nM | 7400 nM | 144 nM | – |
| CNc1ccc2nc(Nc3cc(F)ccc3C)c3cncn3c2c1 | 72 nM | 40 nM | – | – |
| CNc1ccc2nc(Oc3ccc(F)cc3C)c3cncn3c2c1 | 1220 nM | 560 nM | – | – |
| COc1cc2nc(Nc3ccccc3C)c3cncn3c2cc1N(CC1CC1)C(=O)/C=C/CN(C)C | 45.3 nM | 1980 nM | 43.1 nM | – |
| Clc1cc2c(cc1Cl)Oc1cc(Cl)c(Cl)cc1O2 [2,3,7,8-TETRACHLORODIBENZO-P-DIOXIN] | – | – | – | EC50 [4]: 0.03 nM |
| CCN(C(=O)/C=C/CN(C)C)c1cc2c(cc1OC)nc(Nc1ccccc1C)c1cncn12 | 19.1 nM | 533 nM | 16.1 nM | – |
| CN(C)C/C=C/C(=O)N(C)c1cc2c(cc1Cl)nc(Nc1ccccc1Cl)c1cncn12 | 5.03 nM | 2000 nM | 4.4 nM | – |
| Cc1c(O)cccc1Nc1nc2ccc(N(C)C(=O)/C=C/CN(C)C)cc2n2cncc12 | 76.5 nM | 490 nM | – | IC50 ([3]; b cell): Not Active |
| Cc1cc(Cl)ccc1Nc1nc2ccc(N(C)C(=O)/C=C/CN(C)C)cc2n2cncc12 | 7.56 nM | 378 nM | 4.12 nM | – |
| Cc1ccc(NC(=O)c2cccc(C(F)(F)F)c2)cc1Nc1nc2ccc(N(C)C(=O)/C=C/CN(C)C)cc2n2cncc12 | 16.8 nM | 1.55 nM | – | IC50 ([3]; b cell): Not Active |
| CN(C)C/C=C/C(=O)N(C)c1ccc2nc(Cl)c3cncn3c2c1 | 4290 nM | > 50000 nM | – | IC50 ([3]; b cell): Not Active |

More lines, in order of falling IC50 [1], values ahead:

| IC50 [1] | IC50 [2] | Structure (SMILES) | IC50 [3, 21] | other results |
| --- | --- | --- | --- | --- |
| 4.83 nM | 1300 nM | Cc1ccccc1Nc1nc2cc(Cl)c(N(C)C(=O)/C=C/CN(C)C)cc2n2cncc12 | 2.17 nM | – |
| 3.99 nM | 623 nM | Cc1ccccc1Nc1nc2ccc(N(C)C(=O)/C=C/CN(C)C)cc2n2cncc12 | 3.17 nM | – |
| 3.98 nM | 3390 nM | Cc1ccc(F)cc1Nc1nc2cc(Cl)c(N(C)C(=O)/C=C/CN(C)C)cc2n2cncc12 | 5.84 nM | EC50 [4]: > 10000 nM; IC50 [5]: 1620 nM; IC50 [6]: 2.6 nM; IC50 [7]: 3020 nM; IC50 [8]: 2790 nM; IC50 [9]: 410 nM; IC50 [10]: 3.35 nM; IC50 [11]: 68 nM; AUC(0-inf) [12]: 1120 ng·h/mL; AUC(0-inf) [13]: 3620 ng·h/mL; half-life [14]: 2.2 h; half-life [15]: 2.7 h; clearance [16]: 26.6 mL/min/kg; Vd [17]: 4.51 L/kg; Tmax [18]: 3 h; Cmax [19]: 454 ng/mL; bioavailability [20]: 58% |
| 3.33 nM | 1420 nM | Cc1ccc(F)cc1Nc1nc2ccc(N(C)C(=O)/C=C/CN(C)C)cc2n2cncc12 | 4.88 nM | EC50 [4]: > 10000 nM |
| 2.96 nM | 716 nM | Cc1cc(F)ccc1Nc1nc2ccc(N(C)C(=O)/C=C/CN(C)C)cc2n2cncc12 | 2 nM | – |
| 2.52 nM | 297 nM | C=C(CN1CCOCC1)C(=O)Nc1cc2c(cc1OC)nc(Nc1ccccc1C)c1cncn12 | – | – |
| 1.89 nM | 327 nM | Cc1c(F)cccc1Nc1nc2ccc(N(C)C(=O)/C=C/CN(C)C)cc2n2cncc12 | 3.17 nM | – |
| 1.82 nM | 2130 nM | CN(C)C/C=C/C(=O)N(C)c1cc2c(cc1F)nc(Nc1ccccc1Cl)c1cncn12 | 6.75 nM | – |
| 1.55 nM | 10.9 nM | Cc1ccc(O)cc1Nc1nc2ccc(N(C)C(=O)/C=C/CN(C)C)cc2n2cncc12 | 2.56 nM | – |
| 0.884 nM | 10.9 nM | COc1cc2nc(Nc3ccccc3C)c3cncn3c2cc1NC(=O)/C=C/CN(C)C | – | IC50 ([3]; b cell): Not Active |
| 0.847 nM | 46.6 nM | COc1cc2nc(Nc3ccccc3C)c3cncn3c2cc1NC(=O)C#CCN1CCOCC1 | – | – |
| 0.847 nM | 21.3 nM | COc1cc2nc(Nc3ccccc3C)c3cncn3c2cc1NC(=O)C#CCN1CCCCC1 | – | – |
